# Screening results (PubChem BioAssay)
# The list is not random: actives were taken first. Their share in the collection is about 8.9%.
# HSV replic up: increases HSV replication in cells | HSV replication augmentation in cells, fold increase | maximum fold increase | 220,000 tested, 0.005% active | AID 1956; in the data active means maximum fold increase above about 1.5; inconclusive means no clear call, values can overlap the other calls; tested in PC3 cells
# MT stabilizer: microtubule stabilization, imaging screen. 200,000 tested, 0.83% active. AID 2205. % tubulin-high responders, % at 10 µM. HeLa tubulin immunostaining HCS, 24 h; share of cells brighter than vehicle mean+2SD;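 active means plate Z-score above 3 for both tubulin-high and condensed-nucleus cell shares, with cell loss under 80%, at 10 µM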;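 further: anti alpha tubulin signal scored within the nucleus-defined area of each cell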
# bCat nuc transl: beta-catenin nuclear translocation modulation; nuclear translocation activity, % at 5 µM; HeLa beta-catenin nuclear translocation, immunofluorescence imaging; AID 1665; 190,000 tested, 0.3% active;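 active means nuclear translocation activity above 50% at 5 µM, with a well cell count of 50 or more; inconclusive means wells under 50 cells across six images, flagged as toxic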;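 further: per-cell ratio of nuclear to cytoplasmic median beta-catenin stain intensity; plate controls were DMSO negative control for no effect and GSK-3 inhibitor IX positive control for full effect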
#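 Assay system: human HeLa cells, native beta-catenin; doses: 5 µM primary, 0.02–20 µM confirmation; incubation: compound treatment 24 h, 37°C, 5% CO2; technique: fluorescence imaging of beta-catenin antibody stain plus DAPI; measure: % activation, nuclear-to-cytoplasmic median beta-catenin signal ratio per cell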
# Lmaj promast: reduces viability of Leishmania major promastigotes; resazurin fluorescence viability; inhibition, % at 10 µM; 200,000 tested, 9% active; AID 1063; in the data active means inhibition above about 50%;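 further: promastigotes grown with compound for 44 hours at 28 °C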
# Dynein cargo inh: blocks dynein driven cargo transport along microtubules; AID 1381; z-score, hits read low; 220,000 tested, 0.47% active; 3617.4 mouse cells, GR-EGFP nuclear translocation imaging; test concentration mostly 20 µM; stimulated with dexamethasone, 1 µM; stronger effect = lower value;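 active means plate z-score of nuclear minus cytoplasmic receptor signal below a set negative limit, without overly bright fluorescence or cell loss, cut at about -3.5 in these data, passing the limit was not always enough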;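 further: z-score of nuclear minus cytoplasmic ring GR-EGFP intensity difference per well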
#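 Medium: Induction medium lacking tetracycline, stripped serum | Probe or stimulus: 1.0 µM final dexamethasone stimulus | Schedule: 48 h induction, then 1 h compound, then 30 min agonist, 37 °C | Signal: Automated 10x imaging of fixed Hoechst-stained cells | Evaluation: Per-cell GR-EGFP intensity, nucleus versus surrounding cytoplasmic ring, well-averaged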
# The depositor's hits bear a star; i = inactive; ? = inconclusive; · = not tested or not shown.
SMILES,HSV replic up,MT stabilizer,bCat nuc transl,Lmaj promast,Dynein cargo inh
CCOc1cccc(OCCOCCNC(C)(C)C)c1,i,2,3,28,2.1
CCCCn1cnc2c([nH]c3ccccc32)c1=O,i,4,0,0,-0.04
O=C(Nc1ccc(S(=O)(=O)N2CCCC2)cc1)C1COc2ccccc2O1 (centres undefined),i,3,1,-2,-0.048
CCn1cc(C(=O)NCc2ccco2)c(=O)c2cc(S(=O)(=O)N3CCCCCC3)ccc21,i,2,-4,28,-0.74
C=CCOC(=O)C1=C(C)NC(SCC(=O)N(CC)CC)=C(C#N)C1c1ccco1 (centres undefined),i,2,-2,81*,0.019
CCOc1ccc(N=Cc2c(C)[nH]n(-c3nc4ccccc4[nH]3)c2=O)cc1,i,4,0,7,-0.14
Cc1ccc(C(=O)C2Oc3ccccc3C3CC(c4ccc(C)cc4)=NN23)cc1 (centres undefined),i,4,-1,49,1.3
COc1cc(OC)c(CN2CCC(CO)(CCOc3ccccc3)CC2)c(OC)c1,i,1,-2,2,1.2
CC(=O)c1cccc(CN2CCN(Cc3ccc(C)cc3)C(CCO)C2)c1 (centres undefined),i,3,-3,79*,-0.58
COc1cccc(-c2cc(C(=O)Nc3cnn(Cc4ccc(F)cc4)c3)no2)c1,i,3,-4,0,-0.35
Cn1c(=O)c2c(ncn2CC(COCc2ccc(Cl)cc2)OCc2ccc(Cl)cc2)n(C)c1=O (centres undefined),i,4,-2,100*,-0.57
NS(=O)(=O)c1ccc(CNC(=O)/C=C/c2ccc(S(=O)(=O)N3CCOCC3)cc2)cc1,i,·,0,·,-0.89
CN(C(=O)c1ccccc1C(=O)OCC(=O)NCc1ccccc1)C1CCCCC1,i,1,1,67*,0.49
COc1ccc(-n2cc(-c3ccccc3)nc2SC)cc1,i,2,0,-2,-0.33
COc1c(C)cc(C(=O)C2CCCN(Cc3cnc(N4CCOCC4)s3)C2)cc1C (centres undefined),i,1,1,100*,-0.15
NC(=O)CSc1nnc(-c2cccc(S(=O)(=O)N3CCCCC3)c2)o1,i,·,0,·,-0.45
O=C(NCc1cc(C(F)(F)F)cc(C(F)(F)F)c1)C1CC(c2ccccc2F)=NO1 (centres undefined),i,·,·,·,·
Cc1cccc(NC(=O)CN2C(=O)S/C(=C\C(=O)Nc3ccc(Cl)cc3)C2=O)c1,i,3,-3,54*,-0.041
Cc1ccc(Cn2ccc(NC(=O)c3cc(-c4cccc(Cl)c4)on3)n2)cc1,i,3,1,76*,-0.2
CCN1CCN(c2ccc(NC(=O)CCc3c(C)nc4c(-c5ccccc5)c(C)nn4c3C)cc2)CC1,i,2,1,100*,-1.2
Cc1c(C#N)c(N=CN(C)C)c(C(=O)c2ccccc2)n1-c1ccc(Br)cc1,i,3,·,-4,-0.6
O=C(NCc1ccccc1)C1=C[C@@H](c2csc3ccccc23)C[C@@H](OCc2ccc(CO)cc2)O1,i,2,1,74*,-0.56
O=[N+]([O-])c1ccc(/C=N/N2CCN(c3ccncc3S(=O)(=O)N3CCCCC3)CC2)cc1,i,2,-2,99*,-0.35
Cc1cccc(C)c1OCC(O)CN(Cc1ccccc1O)C1CCCCC1 (centres undefined),i,5,0,94*,-0.99
CCN1/C(=C/c2ccc3cc(C)ccc3[n+]2C)Sc2ccc3sccc3c21,·,77*,·,101*,7.8
SMILES,HSV replic up,MT stabilizer,bCat nuc transl,Lmaj promast,Dynein cargo inh
CC(=O)N1CCN(c2nc(-c3cccs3)nc3ccccc23)CC1,i,1,-1,77*,0.66
CCOC(=O)c1c(NS(=O)(=O)Cc2ccccc2)sc2c1CCCC2,i,3,·,-11,0.15
O=C(c1ccc2c(c1)OCCO2)C1CCN(C(=O)c2ccc(F)c(F)c2)CC1,i,5,-2,57*,-1.2
COc1cccc(CN2CCCC(C(=O)c3ccc4c(c3)OCO4)C2)c1O (centres undefined),i,3,-1,82*,1.4
COc1cc(C)ccc1OCCOc1cc(C)ccc1Cl,i,2,-2,-6,-0.18
Fc1ccc(Cn2c(SCc3ccc(F)c(C(F)(F)F)c3)nnc2C(F)(F)F)cc1,i,2,·,-7,-0.67
COc1ccc(C(CCN(Cc2ccc(OC)c(OC)c2)C(C)=O)c2ccccc2)cc1 (centres undefined),i,4,2,9,-0.68
COc1ccccc1/C=C/C(=O)Oc1cccc2cccnc12,i,2,-5,99*,-0.73
CCCOc1ccccc1NC(=O)/C=C/C(N)=O,i,2,·,101*,0.2
CCOC(=O)CCNC(C)C1COc2ccccc2O1 (centres undefined),i,2,0,27,-1.1
O=S(=O)(c1ccc(S(=O)(=O)N2CCN(C/C=C/c3ccccc3)CC2)cc1)N1CCCC1,i,2,2,22,-0.28
COc1ccc(N(C(=O)C(C)C)S(=O)(=O)c2cccs2)cc1,i,1,·,80*,-0.95
COc1cc(NC(=S)NC(=O)c2ccco2)ccc1NC(=O)C(C)C,i,6,0,86*,-1.2
C/C(=N/NC(=O)C(O)(c1ccccc1)c1ccccc1)c1ccc([N+](=O)[O-])o1,i,4,3,96*,-0.53
S=C(NCCCc1ccccc1)Nc1ccccc1Cl,i,4,-1,17,0.93
Cc1cc(N2CCOCC2)ccc1/C=C1\SC(=O)N(C(C)C)C1=O,i,3,-2,5,1.2
CCOc1ccc(OCC)c(S(=O)(=O)n2cc(C)nc2CC)c1,i,3,0,99*,-1.1
Cn1ccnc1Sc1nnnn1-c1ccccc1,i,7,-1,-6,0.31
O=C(Nc1ccccc1-c1nnn(CC(=O)N2CCc3ccccc3C2)n1)C1CCC1,i,1,-3,-3,-0.28
O=C(NCc1ccco1)c1nc2ccccc2s1,i,3,·,-4,1.2
CCCN(CCC)C(=O)Cn1c(=O)c2sccc2n2c(=S)sc(-c3ccccc3)c12,·,22,-2,-7,-1.4
O=C(N1CCCC1)C12CC3CCC(CC(C3)C1)C2,i,2,0,-3,-0.44
COc1ccccc1Nc1nnc(SCC2CCCCO2)s1 (centres undefined),i,19*,0,-2,0.94
COc1ccccc1NS(=O)(=O)c1ccc(C)c(NC(=O)NCCCl)c1,i,·,0,·,0.85
O=C(N/N=C/c1cc([N+](=O)[O-])ccc1N1CCCCCC1)c1ccccn1,i,2,·,60*,0.34
COc1ccc(-c2noc(-c3ccccc3C(=O)Nc3cccnc3)n2)cc1OC,i,4,0,71*,-1.1
Cc1ccc(S(=O)(=O)NC2=C(N3CCN(c4ccccc4F)CC3)C(=O)c3ccccc3C2=O)cc1,i,2,-1,96*,-0.5
